# Like-named read-outs stand apart in the source and are kept apart here.
# Columns and labels:
# [1] = system: fibroblast cells (NIH/3T3); test: Cytotoxicity assay; type: cell-based, murine; settings: for IC50: Mus musculus, NIH3T3, 48 h; for NIH/3T3 SI (selectivity index): SI = IC50 mammalian cell/IC50 amastigotes (µg/mL)
# Summary of the method: (§1)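 Cells exposed 48 h at 37 °C, 5% CO2, to four concentrations (0.25-250 µg/mL) in triplicate. Amphotericin B reference (0.025-25 µg/mL); DMSO vehicle control. SRB read-out: fixation in cold 20% TCA, 30 min at 4 °C; 0.1% SRB in 1% acetic acid, 30 min; dye solubilised in 10 mM Trizma; OD 540 nm. IC50 by non-linear regression. SI = mammalian-cell IC50 / amastigote IC50.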
# [2] = system: Murine macrophages (J774.A1); test: Cytotoxicity assay; type: cell-based; settings: for IC50: Mus musculus, J774.A1, 48 h; for J774.A1 SI (selectivity index): SI = IC50 mammalian cell/IC50 amastigotes (µg/mL)
# Summary of the method: as §1
# [3] = system: intracellular amastigotes of Leishmania (Leishmania) amazonensis; type: cell-based, Leishmania (L.) amazonensis (IFLA/BR/1967/PH8); settings: for reduction of infection index: 72 h; for IC50: Peritoneal macrophage
# Summary of the method: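 Resident peritoneal macrophages from 6-week-old female BALB/c mice, 1 x 10^5/well in RPMI-1640 with 10% FCS and gentamicin, 1 h at 37 °C, 5% CO2. Infected with promastigotes (1 x 10^6/well), 4 h at 35 °C. Extract 50-12.5 µg/mL (24, 48, 72 h) or isolated compounds (72 h) at 35 °C. Giemsa staining; 200 cells counted per replicate. Infection index = % infected macrophages × mean amastigotes per macrophage. IC50 by non-linear dose-response regression.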
# [4] = system: promastigotes of Leishmania donovani; settings: ref Camacho et al. 2000; cited from earlier work
# [5] = system: NO production by L. amazonensis infected cells; test: Nitric oxide; type: cell-based, BALB/c mice; settings: for NO production: vs untreated infected cells; for production of nitric oxide (NO): treated infected cells, concentration not given
# Summary of the method: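 Supernatants were taken from infected BALB/c peritoneal macrophages treated as in the amastigote assay. Nitrite was quantified against a sodium nitrite standard curve (1-10 µM in RPMI). Results are mean ± SD, compared with untreated infected cells by Student's t test.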
# [6] = system: axenic amastigotes of Leishmania donovani; settings: ref Weniger et al. 2006, Kunert et al. 2008; cited from earlier work
# [7] = read-out: Intracellular amastigotes IC50
# [8] = read-out: Intracellular amastigotes IC50 (µM)
Compound,IC50 ([1]; read-out: NIH/3T3 IC50),IC50 ([1]; read-out: NIH/3T3 IC50 (µM)),NIH/3T3 SI (selectivity index) [1],IC50 ([2]; read-out: J774.A1 IC50),IC50 ([2]; read-out: J774.A1 IC50 (µM)),J774.A1 SI (selectivity index) [2],"reduction of infection index ([3]; all concentrations tested, compared to the control)",reduction of infection index ([3]; highest concentration (3 µg/mL)),"IC50 [3, 7]","IC50 [3, 8]",activity on promastigotes [4],"NO production ([5]; 0.75 µg/mL, 72 h, p < 0.01)","NO production ([5]; 1.5 µg/mL, 72 h, p < 0.05)",production of nitric oxide (NO) [5],activity on axenic amastigotes [6],reduction of infection index ([3]; 12.5 µg/mL),"NO release ([5]; highest concentration tested, 72 h)"
"O=c1cc(-c2ccc(O)c(-c3c(O)cc(O)c4c(=O)cc(-c5ccc(O)cc5)oc34)c2)oc2cc(O)cc(O)c12 [Amentoflavone, amentoflavone]",2.2 µg/mL,4 µM,22,3 µg/mL,5.5 µM,30,greater than 90.6%,~100%,0.1 µg/mL,0.2 µM,poor activity,significantly lower,significantly lower,lower,not active,–,–
"C[C@@H]1[C@H](O)[C@@H](C)/C=C/C=C/C=C/C=C/C=C/C=C/C=C/[C@H](O[C@@H]2O[C@H](C)[C@@H](O)[C@H](N)[C@@H]2O)C[C@@H]2O[C@](O)(C[C@@H](O)C[C@@H](O)[C@H](O)CC[C@@H](O)C[C@@H](O)CC(=O)O[C@H]1C)C[C@H](O)[C@H]2C(=O)O [Amphotericin B, reference compound]",2.2 µg/mL,2.2 µM,73,4.3 µg/mL,4.7 µM,143.3,–,–,0.03 µg/mL,0.035 µM,–,–,–,–,–,–,–
"O=c1cc(-c2ccc(O)c(-c3c(O)cc4oc(-c5ccc(O)cc5)cc(=O)c4c3O)c2)oc2cc(O)cc(O)c12 [Robustaflavone, robustaflavone]",25.5 µg/mL,47.4 µM,9.1,3.1 µg/mL,5.7 µM,1.1,–,–,2.8 µg/mL,5.3 µM,–,–,–,higher,–,90.8%,increased

# From publication PMC4325620 (Memórias do Instituto Oswaldo Cruz, 2014)
